Assays:
[1] = Inhibition of horse liver alkaline phosphatase; parameters: species or system Equus caballus
Summary of the method: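 Phosphatase activity was read with p-nitrophenyl phosphate as substrate, following a previously described method.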

[2] = molecular target: T1, M-phase inducer phosphatase 3 (Homo sapiens, UniProt P30307); experiment: Inhibition of human GST-Cdc25C expressed in Escherichia coli BL21(DE3)
T1 sequence (P30307 whole entry): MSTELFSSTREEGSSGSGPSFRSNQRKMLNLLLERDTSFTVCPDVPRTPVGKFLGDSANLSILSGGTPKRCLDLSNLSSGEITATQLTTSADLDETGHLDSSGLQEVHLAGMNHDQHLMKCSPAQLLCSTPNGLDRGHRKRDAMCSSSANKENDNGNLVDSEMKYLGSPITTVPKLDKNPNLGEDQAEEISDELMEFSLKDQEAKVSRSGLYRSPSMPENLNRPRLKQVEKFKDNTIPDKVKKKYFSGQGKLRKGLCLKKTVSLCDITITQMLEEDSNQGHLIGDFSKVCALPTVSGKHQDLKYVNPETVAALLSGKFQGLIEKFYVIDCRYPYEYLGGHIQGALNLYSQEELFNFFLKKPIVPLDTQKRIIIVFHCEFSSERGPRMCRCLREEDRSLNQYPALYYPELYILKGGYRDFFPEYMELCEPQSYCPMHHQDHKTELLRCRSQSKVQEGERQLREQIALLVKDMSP
Summary of the method: (§1)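 GST fusion proteins (full-length Cdc25A and Cdc25C; Cdc25B catalytic domain) were expressed in E. coli grown with ampicillin and induced with IPTG at OD600 0.4–0.6 for 5 h. They were purified on glutathione-agarose. Activity was measured with p-nitrophenyl phosphate as substrate across a range of inhibitor concentrations. IC50 is the mean ± SD of at least two independent experiments, each with four determinations per concentration.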

[3] = molecular target: T2, M-phase inducer phosphatase 1 (Homo sapiens, UniProt P30304); experiment: Inhibition of human GST-Cdc25A expressed in Escherichia coli BL21(DE3); summary of the method: as §1
T2 sequence (P30304 whole entry): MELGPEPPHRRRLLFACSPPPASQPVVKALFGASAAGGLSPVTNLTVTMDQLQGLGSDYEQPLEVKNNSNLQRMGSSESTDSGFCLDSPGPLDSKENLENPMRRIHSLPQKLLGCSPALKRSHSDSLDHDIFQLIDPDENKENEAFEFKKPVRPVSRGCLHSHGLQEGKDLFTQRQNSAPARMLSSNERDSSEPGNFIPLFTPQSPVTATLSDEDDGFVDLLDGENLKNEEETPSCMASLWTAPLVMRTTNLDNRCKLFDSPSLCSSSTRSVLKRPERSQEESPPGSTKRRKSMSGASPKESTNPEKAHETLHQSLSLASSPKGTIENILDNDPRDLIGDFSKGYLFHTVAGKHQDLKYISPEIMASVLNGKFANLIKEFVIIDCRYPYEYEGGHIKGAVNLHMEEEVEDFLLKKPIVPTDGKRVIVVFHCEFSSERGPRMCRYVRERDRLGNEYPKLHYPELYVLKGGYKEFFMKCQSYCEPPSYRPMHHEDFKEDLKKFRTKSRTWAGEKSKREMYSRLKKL

[4] = molecular target: T3, M-phase inducer phosphatase 2 (Homo sapiens, UniProt P30305); experiment: Inhibition of human GST-Cdc25B expressed in Escherichia coli BL21(DE3); summary of the method: as §1
T3 sequence (P30305 whole entry): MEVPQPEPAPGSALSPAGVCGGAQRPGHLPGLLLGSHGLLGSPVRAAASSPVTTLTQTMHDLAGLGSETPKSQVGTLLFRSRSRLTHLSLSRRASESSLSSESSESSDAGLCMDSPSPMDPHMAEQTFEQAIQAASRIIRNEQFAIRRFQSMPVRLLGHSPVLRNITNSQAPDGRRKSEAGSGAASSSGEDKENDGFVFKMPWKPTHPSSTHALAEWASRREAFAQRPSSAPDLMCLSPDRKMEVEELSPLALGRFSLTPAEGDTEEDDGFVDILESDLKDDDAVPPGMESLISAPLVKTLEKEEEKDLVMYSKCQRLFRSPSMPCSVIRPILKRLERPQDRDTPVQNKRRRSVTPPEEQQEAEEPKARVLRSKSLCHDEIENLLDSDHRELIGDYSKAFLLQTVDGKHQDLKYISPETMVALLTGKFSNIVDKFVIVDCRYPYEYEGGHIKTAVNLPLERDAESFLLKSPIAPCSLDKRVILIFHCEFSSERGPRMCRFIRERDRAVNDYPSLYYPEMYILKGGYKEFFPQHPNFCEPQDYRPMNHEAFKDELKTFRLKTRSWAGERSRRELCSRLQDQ

Structure (SMILES) | IC50 [1] | IC50 [2] | IC50 [3] | IC50 [4]
CCCCCCCCCCCCCCC1=C(CCC(=O)O)C(=O)OC1=O | > 100 µM | 12.6 µM | 6.3 µM | 11.6 µM
CCCCCCCCCCCCCCCCCC1=C(CCC(=O)O)C(=O)OC1=O | > 100 µM |  |  | 
CCCCCCCC/C=C\CCCCCCCC1=C(CCC(=O)O)C(=O)OC1=O | > 100 µM | 8.8 µM | 4.5 µM | 6.7 µM
CCCCCCCCCC1=C(CCC(=O)O)C(=O)OC1=O | > 100 µM | > 100 µM | > 100 µM | > 100 µM
CCCCCCCCCCCC1=C(CCC(=O)O)C(=O)OC1=O | > 100 µM | > 100 µM | 44.3 µM | 47.7 µM
CCCCCCCCCCCCCCCC1=C(CCC(=O)O)C(=O)OC1=O | > 100 µM | 8.6 µM | 4.7 µM | 7.6 µM

The remaining lines, values ahead:

IC50 [1] | IC50 [2] | IC50 [3] | IC50 [4] | Structure (SMILES)
> 100 µM | > 100 µM | > 100 µM | > 100 µM | CCCCCCC1=C(CCC(=O)O)C(=O)OC1=O
> 100 µM | > 100 µM | > 100 µM | > 100 µM | CCCCCCCCC1=C(CCC(=O)O)C(=O)OC1=O
> 100 µM | 53.9 µM | 44.4 µM | 55.2 µM | CCCCCCCCCCC1=C(CCC(=O)O)C(=O)OC1=O
> 100 µM | 5.7 µM | 8.1 µM | 8.7 µM | CCCCCCCCCCCCCC1=C(CCC(=O)O)C(=O)OC1=O

Source: ChEMBL document CHEMBL1142879, “Synthesis and biological evaluation of dialkylsubstituted maleic anhydrides as novel inhibitors of Cdc25 dual specificity phosphatases” (Eur J Med Chem, 2007)
